Laboratory results as given in ChEMBL document CHEMBL1147526, “Sulfonyl-phenyl-ureido benzamidines; a novel structural class of potent antimalarial agents” (Bioorg Med Chem Lett, 2004).

Each compound was assayed on Plasmodium falciparum (assay: In vitro antimalarial activity against Plasmodium falciparum Dd2).
Assay type: functional, organism-based
Procedure, shortened: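 P. falciparum Dd2 grown in RPMI 1640 with 10% heat-treated human serum and 3 mg/l gentamycin, 0.3% parasitaemia, 2.5% haematocrit; compounds 0.3 to 100 μM. After 48 h, [8-³H]hypoxanthine added and incubated a further 18 h. Cells filtered, washed, and incorporated radioactivity counted by scintillation to give IC50.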

| Structure (SMILES) | IC50 |
| --- | --- |
| N=C(N)c1ccc(NC(=O)Nc2cccc(S(=O)(=O)NCc3ccccc3)c2)cc1 | 410 nM |
| N=C(N)c1ccc(NC(=O)Nc2ccc(S(=O)(=O)NCc3c(F)ccc(F)c3F)cc2)cc1 | 210 nM |
| CCCCNS(=O)(=O)c1ccc(NC(=O)Nc2cccc(C(=N)N)c2)cc1 | 3900 nM |
| N=C(N)c1ccc(NC(=O)Nc2cccc(S(=O)(=O)NCc3c(F)ccc(F)c3F)c2)cc1 | 190 nM |
| CNS(=O)(=O)c1ccc(NC(=O)Nc2cccc(C(=N)N)c2)cc1 | 3000 nM |
| N=C(N)c1cccc(NC(=O)Nc2ccc(S(=O)(=O)Nc3ccc4ccccc4c3)cc2)c1 | 8200 nM |
| N=C(N)c1cccc(NC(=O)Nc2ccc(S(=O)(=O)Nc3cccc4ccccc34)cc2)c1 | 17000 nM |
| N=C(N)c1ccc(NC(=O)Nc2cccc(S(=O)(=O)NCc3ccc(S(N)(=O)=O)cc3)c2)cc1 | > 2500 nM |
| N=C(N)c1cccc(NC(=O)Nc2ccc(S(=O)(=O)NCCN3CCOCC3)cc2)c1 | > 2500 nM |
| N=C(N)c1cccc(NC(=O)Nc2cccc(S(=O)(=O)NCc3ccc(S(N)(=O)=O)cc3)c2)c1 | 980 nM |
| N=C(N)c1cccc(NC(=O)Nc2cccc(S(=O)(=O)NCc3c(F)ccc(F)c3F)c2)c1 | 250 nM |
| N=C(N)c1cccc(NC(=O)Nc2ccc(S(=O)(=O)NCCO)cc2)c1 | 890 nM |
| N=C(N)c1cccc(NC(=O)Nc2ccc(S(=O)(=O)Nc3ccccc3)cc2)c1 | 9000 nM |
| N=C(N)c1cccc(NC(=O)Nc2cccc(C(=N)N)c2)c1 [AMICARBALIDE] | 5 nM |
| N=C(N)c1ccc(NC(=O)Nc2ccc(S(=O)(=O)NCc3ccc(S(N)(=O)=O)cc3)cc2)cc1 | 90 nM |
| N=C(N)c1cccc(NC(=O)Nc2ccc(S(N)(=O)=O)cc2)c1 | > 4900 nM |
| N=C(N)c1ccc(NC(=O)Nc2ccc(S(=O)(=O)NCc3ccccc3)cc2)cc1 | 400 nM |
| N=C(N)c1cccc(NC(=O)Nc2cccc(S(=O)(=O)NCc3ccccc3)c2)c1 | 6200 nM |
| N=C(N)c1cccc(NC(=O)Nc2ccc(S(=O)(=O)N3CCc4ccccc4C3)cc2)c1 | 610 nM |

Other lines, results leading:

| IC50 | Structure (SMILES) |
| --- | --- |
| 1110 nM | N=C(N)c1cccc(NC(=O)Nc2ccc(S(=O)(=O)NCc3ccc(F)c(F)c3)cc2)c1 |
| 17 nM | N=C(N)c1cccc(NC(=O)Nc2ccc(S(=O)(=O)NCc3c(F)ccc(F)c3F)cc2)c1 |
| 320 nM | N=C(N)c1cccc(NC(=O)Nc2ccc(S(=O)(=O)NCc3ccc(F)cc3)cc2)c1 |
| 450 nM | N=C(N)c1cccc(NC(=O)Nc2ccc(S(=O)(=O)NCc3ccccc3)cc2)c1 |
| 1110 nM | N=C(N)c1cccc(NC(=O)Nc2ccc(S(=O)(=O)NCc3ccc(F)cc3F)cc2)c1 |
| 500 nM | N=C(N)c1cccc(NC(=O)Nc2ccc(S(=O)(=O)NCc3cccc(F)c3)cc2)c1 |
| 1800 nM | N=C(N)c1cccc(NC(=O)Nc2ccc(S(=O)(=O)NCc3cc(F)c(F)cc3F)cc2)c1 |
| 620 nM | N=C(N)c1cccc(NC(=O)Nc2ccc(S(=O)(=O)NCc3ccccc3F)cc2)c1 |
| 7 nM | N=C(N)c1cccc(NC(=O)Nc2ccc(S(=O)(=O)NCc3ccc(S(N)(=O)=O)cc3)cc2)c1 |
